Test results reported in ChEMBL document CHEMBL4346661, “Design, synthesis and evaluation of novel diaryl-1,5-diazoles derivatives bearing morpholine as potent dual COX-2/5-LOX inhibitors and antitumor agents” (Eur J Med Chem, 2019).
Calls of active or inactive are those of the source. The rule behind the calls is not given here.

Key:
B16-F10 [1] = assay: Induction of apoptosis in mouse B16F10 cells assessed as necrosis cells at 25 uM incubated for 48 hrs by Annexin-V-FITC/propidium iodide staining-based flow cytometric analysis (reference value: 0.186%); assay type: functional
Method in brief: (§1)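 F10 cells were exposed to 0, 3.125, 6.25, 12.5 or 25 µM for 48 h. Cells were stained with Annexin V/PI and read by flow cytometry. Data are mean ± SD of three independent experiments.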

B16-F10 [2] = assay: Induction of cell cycle arrest in mouse B16F10 cells assessed as cell accumulation at G1 phase at 12.5 uM incubated for 48 hrs by propidium iodide staining-based flow cytometric analysis (reference value: 59.73%); assay type: functional
B16-F10 [3] = assay: Induction of apoptosis in mouse B16F10 cells assessed as early apoptosis cells at 25 uM incubated for 48 hrs by Annexin-V-FITC/propidium iodide staining-based flow cytometric analysis (reference value: 2.93%); assay type: functional; method in brief: as §1
B16-F10 [4] = assay: Antitumor activity against mouse B16F10 cells implanted in nude mouse assessed as reduction in tumor size at 20 mg/kg, ip administered once per 2 days for 14 days by caliper method; assay type: functional
Method in brief: (§2)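 Nude mice were given 5×10^6 F10 cells subcutaneously in the right flank. At about 100 mm3, 24 mice were randomized into four groups of vehicle or compound. Dosing was intraperitoneal every two days for two weeks. Tumor volume was recorded every other day. Tumors were excised and weighed after the last treatment, and body weight was monitored.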

B16-F10 [5] = assay: Induction of apoptosis in mouse B16F10 cells assessed as late apoptosis cells at 25 uM incubated for 48 hrs by Annexin-V-FITC/propidium iodide staining-based flow cytometric analysis (reference value: 2.88%); assay type: functional; method in brief: as §1
B16-F10 [6] = assay: Induction of apoptosis in mouse B16F10 cells assessed as necrosis cells at 6.25 uM incubated for 48 hrs by Annexin-V-FITC/propidium iodide staining-based flow cytometric analysis (reference value: 0.186%); assay type: functional; method in brief: as §1
B16-F10 [7] = assay: Induction of apoptosis in mouse B16F10 cells assessed as early apoptosis cells at 6.25 uM incubated for 48 hrs by Annexin-V-FITC/propidium iodide staining-based flow cytometric analysis (reference value: 2.93%); assay type: functional; method in brief: as §1
B16-F10 [8] = assay: Induction of apoptosis in mouse B16F10 cells assessed as late apoptosis cells at 6.25 uM incubated for 48 hrs by Annexin-V-FITC/propidium iodide staining-based flow cytometric analysis (reference value: 2.88%); assay type: functional; method in brief: as §1
B16-F10 [9] = assay: Induction of cell cycle arrest in mouse B16F10 cells assessed as cell accumulation at S phase at 12.5 uM incubated for 48 hrs by propidium iodide staining-based flow cytometric analysis (reference value: 14.16%); assay type: functional
B16-F10 [10] = assay: Induction of cell cycle arrest in mouse B16F10 cells assessed as cell accumulation at G1 phase at 3.125 uM incubated for 48 hrs by propidium iodide staining-based flow cytometric analysis (reference value: 59.73%); assay type: functional
B16-F10 [11] = assay: Induction of cell cycle arrest in mouse B16F10 cells assessed as cell accumulation at G1 phase at 25 uM incubated for 48 hrs by propidium iodide staining-based flow cytometric analysis (reference value: 59.73%); assay type: functional
B16-F10 [12] = assay: Induction of apoptosis in mouse B16F10 cells assessed as late apoptosis cells at 3.125 uM incubated for 48 hrs in presence of apoptosis inhibitor z-VAD-fmk by Annexin-V-FITC/propidium iodide staining-based flow cytometric analysis (reference value: 3.13%); assay type: functional
B16-F10 [13] = assay: Antitumor activity against mouse B16F10 cells implanted in nude mouse assessed as decrease in tumor weight at 20 mg/kg, ip administered once per 2 days for 14 days by caliper method relative to control; assay type: functional, organism-based; method in brief: as §2

## NS(=O)(=O)c1ccc(-n2nc(C(=O)NCCCN3CCOCC3)cc2-c2ccc(C(F)(F)F)cc2)cc1
B16-F10 [1]
  Activity: 1.33%
B16-F10 [2]
  Activity: 49.08%
B16-F10 [3]
  Activity: 40.8%
B16-F10 [4]
  Activity: 1076.58 mm3
B16-F10 [5]
  Activity: 6.11%
B16-F10 [6]
  Activity: 0.366%
B16-F10 [7]
  Activity: 14.5%
B16-F10 [8]
  Activity: 7.9%
B16-F10 [9]
  Activity: 15.42%
B16-F10 [10]
  Activity: 55.36%
B16-F10 [11]
  Activity: 50.93%
B16-F10 [12]
  Activity: 4.52%
B16-F10 [13]
  Activity: Active
